Reference: article PMC3332339 (European Journal of Clinical Pharmacology, 2012)
Marks after values point to notes of the source that are not given here. Each block holds one compound with its values, some of them ahead of it.

What was measured:
[1] = system: factor Xa inhibition and thrombin inhibition; assay: Prothrombinase-induced clotting time; assay type: in vivo, human; conditions: for PiCT AUEC0–48, ratio of adjusted test/reference gMean (90% CI) / PiCT ERmax, ratio of adjusted test/reference gMean (90% CI): after enoxaparin vs alone
Outline: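 Healthy-adult crossover: oral prodrug 220 mg alone, or 24 h after 3 daily s.c. LMWH 40 mg doses. Platelet-poor plasma incubated with phospholipid/Russell's viper venom activator, 3 min at 37°C; factor Xa added, recalcified with reagent containing 25 mM CaCl2, clotting time read. Daily 142 ng/mL quality-control standard run at start, middle and end. AUEC0–48 and ERmax versus baseline; geometric mean ratios with 90% CI.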

[2] = system: intrinsic pathway of the coagulation cascade; assay: Activated partial thromboplastin time; assay type: in vivo, human; conditions: for aPTT AUEC0–48, gMean / aPTT ERmax, gMean / aPTT Ebase (baseline effect), gMean: n = 23
Outline: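 Crossover in healthy adults (18–55 y) with 5-day washout: oral thrombin-inhibitor prodrug 220 mg alone, or 24 h after 3 daily s.c. LMWH 40 mg doses. Plasma sampled over 48 h. Equal volumes of plasma and kaolin–cephalin reagent, 3 min at 37°C with stirring, recalcified with 0.025 M CaCl2, then time to fibrin clot on a coagulometer. Geometric mean test/reference ratios with 90% CI.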

[3] = system: thrombin (meizothrombin generated from prothrombin by ecarin); assay: Ecarin clotting time; assay type: in vivo, human
human α-thrombin = assay: Diluted thrombin time; assay type: in vivo; conditions: for dTT (HEMOCLOT) AUEC0–48, gMean / dTT (HEMOCLOT) ERmax, gMean / dTT (HEMOCLOT) Ebase (baseline effect), gMean: n = 23
Outline: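 Healthy-adult crossover (oral prodrug 220 mg alone or after 3 days of s.c. LMWH 40 mg), plasma sampled over 48 h. Plasma diluted in 0.9% NaCl, mixed with normal pooled human plasma, 2 min at 37°C; clotting started with a fixed amount of purified human α-thrombin and time to clot recorded in seconds. Quantitative range 50–500 ng/mL. AUEC0–48 and ERmax; geometric mean ratios with 90% CI.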

Safety and tolerability = assay type: in vivo, human; conditions: for Tolerability (global assessment): Phase I, healthy subjects
Outline: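 Open-label single-center crossover in healthy men and women: oral prodrug 220 mg alone, or after 3 daily s.c. LMWH 40 mg doses. Assessed by adverse events, physical examination, blood pressure, pulse, 12-lead ECG, hematology, clinical chemistry, urinalysis, local tolerability and investigator global assessment. Follow-up on days 1–3, with end-of-study examination within 7 days.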

[4] = Dabigatran plasma pharmacokinetics; assay type: in vivo, human; conditions: for AUC(0-inf) / Cmax: both, human, plasma
Outline: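 Crossover in healthy adults: 220 mg oral prodrug alone, or 24 h after 3 daily s.c. LMWH 40 mg doses, with 5-day washout. Plasma taken to 48 h post-dose. Free drug: plasma buffered with 0.2 M ammonium formate pH 3.5 plus [13C6] internal standard. Total drug: alkaline cleavage with NaOH, 2 h at 37°C, then HCl. Validated HPLC-MS/MS, calibrated 1.00–400 ng/mL. Geometric mean ratios with 90% CI.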

[5] = pharmacologically equipotent glucuronide; cited from earlier work
factor Xa/IIa = conditions: cited from earlier work
[6] = dabigatran etexilate 220 mg after enoxaparin, n = 21
[7] = dabigatran etexilate 220 mg alone, n = 23
[8] = dabigatran etexilate dosed 24 h after enoxaparin
[9] = dabigatran etexilate 220 mg after enoxaparin
[10] = dabigatran etexilate 220 mg alone
[11] = dabigatran etexilate 220 mg after enoxaparin, n = 23
[12] = dabigatran etexilate 220 mg after enoxaparin vs alone, adjusted gMean ratio
[13] = enoxaparin pre-treatment before dabigatran etexilate 220 mg

Compound: CCCCCCOC(=O)NC(=N)c1ccc(NCc2nc3cc(C(=O)N(CCC(=O)OCC)c4ccccn4)ccc3n2C)cc1 [Dabigatran etexilate]
- PiCT AUEC0–48, ratio of adjusted test/reference gMean (90% CI) [1]: 163.7 (114.3–234.3) %
- PiCT ERmax, ratio of adjusted test/reference gMean (90% CI) [1]: 115.2 (101.8–130.4) %
- PiCT AUEC0–48, ratio of adjusted test/reference gMean (90% CI) ([1]; listed as dabigatran etexilate): 163.7%
- PiCT ERmax, ratio of adjusted test/reference gMean (90% CI) ([1]; listed as dabigatran etexilate): 115.2%
- PiCT AUEC0–48, gMean [1, 6]: 23.8^c h
- PiCT ERmax (maximum effect ratio to baseline), gMean [1, 6]: 2.92^c
- PiCT Ebase (baseline effect), gMean [1, 6]: 34.7^c s
- PiCT AUEC0–48, gMean [1, 7]: 14.6 h
- PiCT ERmax (maximum effect ratio to baseline), gMean [1, 7]: 2.53
- PiCT Ebase (baseline effect), gMean [1, 7]: 28.4 s
- Increase of PiCT ERmax compared with dabigatran etexilate alone [1, 8]: approximately 15%
- PiCT time to peak ([1]; similar in both treatment regimens (alone and 24 h after enoxaparin)): 3 h
- aPTT AUEC0–48, ratio of adjusted test/reference gMean (90% CI) ([2]; after enoxaparin vs alone): 114.2 (75.1–173.5) %
- aPTT ERmax, ratio of adjusted test/reference gMean (90% CI) ([2]; after enoxaparin vs alone): 84.9 (70.3–102.5) %
- aPTT AUEC0–48, gMean [2, 9]: 6.56 h
- aPTT ERmax, gMean [2, 9]: 2.07
- aPTT Ebase (baseline effect), gMean [2, 9]: 39.3 s
- aPTT AUEC0–48, gMean [2, 10]: 5.65 h
- aPTT ERmax, gMean [2, 10]: 2.40
- aPTT Ebase (baseline effect), gMean [2, 10]: 39.1 s
- ECT AUEC0–48, ratio of adjusted test/reference gMean (90% CI) ([3]; after enoxaparin vs alone): 99.2 (67.8–145.0) %
- ECT ERmax, ratio of adjusted test/reference gMean (90% CI) ([3]; after enoxaparin vs alone): 91.0 (80.0–103.5) %
- ECT Ebase (baseline effect), gMean ([3]; dabigatran etexilate 220 mg after enoxaparin, n = 22): 32.6^d s
- ECT AUEC0–48, gMean [3, 11]: 7.30 h
- ECT ERmax, gMean [3, 11]: 2.05
- ECT AUEC0–48, gMean [3, 7]: 7.28 h
- ECT ERmax, gMean [3, 7]: 2.25
- ECT Ebase (baseline effect), gMean [3, 7]: 33.1 s
- dTT (HEMOCLOT) AUEC0–48, ratio of adjusted test/reference gMean (90% CI) (human α-thrombin; after enoxaparin vs alone): 88.4 (66.8–116.9) %
- dTT (HEMOCLOT) ERmax, ratio of adjusted test/reference gMean (90% CI) (human α-thrombin; after enoxaparin vs alone): 95.0 (87.4–103.2) %
- dTT (HEMOCLOT) AUEC0–48, gMean (human α-thrombin; [9]): 3.61 h
- dTT (HEMOCLOT) ERmax, gMean (human α-thrombin; [9]): 1.55
- dTT (HEMOCLOT) Ebase (baseline effect), gMean (human α-thrombin; [9]): 31.0 s
- dTT (HEMOCLOT) AUEC0–48, gMean (human α-thrombin; [10]): 4.01 h
- dTT (HEMOCLOT) ERmax, gMean (human α-thrombin; [10]): 1.64
- dTT (HEMOCLOT) Ebase (baseline effect), gMean (human α-thrombin; [10]): 31.7 s
- Tolerability (global assessment) (Safety and tolerability): well tolerated

- Ratio of free to total dabigatran gMean AUC0-∞ ([4]; after enoxaparin): 0.765
- AUC(0-inf) ([4]; oral): 592 ng·h/mL
- Cmax ([4]; oral): 78.4 ng/mL
- AUC(0-inf) ([4]; po, 220 mg): 700 ng·h/mL
- Cmax ([4]; po, 220 mg): 90.7 ng/mL
- Ratio of free to total dabigatran gMean AUC0-∞ ([4]; dabigatran alone): 0.760
- AUC0-∞, ratio test/reference [4, 12]: 85%
- Cmax, ratio test/reference [4, 12]: 86%
Compound: [H]/N=C(/N)c1ccc(NCc2nc3cc(C(=O)N(CCC(=O)O)c4ccccn4)ccc3n2C)cc1 [dabigatran]
- Increase of PiCT AUEC0–48 compared with dabigatran etexilate alone [1, 8]: 64%
- Increase of PiCT ERmax compared with dabigatran etexilate alone [1, 8]: ~15%
- Subjects with adverse events by actual treatment at onset (Safety and tolerability; treatment at onset: dabigatran (three subjects of 23)): 13.0%
- Subjects with adverse events by actual treatment at onset (Safety and tolerability; treatment at onset: enoxaparin + dabigatran (three subjects of 23)): 13.0%
- Glucuronide share of total dabigatran exposure in plasma [5]: approximately 20%

Compound: enoxaparin
- Effect of enoxaparin on ECT [3, 13]: not meaningfully affected
- Effect of enoxaparin on dTT (human α-thrombin; [13]): not meaningfully affected
- Tolerability (global assessment) (Safety and tolerability): well tolerated
- Subjects with adverse events by actual treatment at onset (Safety and tolerability; treatment at onset: enoxaparin (four subjects of 23)): 17.4%
- Mean anti-factor Xa/IIa ratio (factor Xa/IIa): 14.0 ± 3.1
